Assays:
Format in all cases: cell-based
[1] = target: CaV1.3 LTCCs expressed in HEK293 cells (Rattus norvegicus, UniProt P27732); assay: Automated planar whole-cell patch-clamp recording, CaV1.3; conditions: HEK293, read-out: % Inhibition (10 μM) CaV1.3
Summary of the method: (§1)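 HEK293 lines stably expressing the channel plus Kir2.1, grown in DMEM/10% FBS at 37 °C, 5% CO2, moved to 28 °C the day before. Automated whole-cell recording at room temperature; bath (mM) 120 NaCl, 20 CsCl, 10 BaCl2, pH 7.4; CsF-based internal. Current read at 0 mV, 250 ms into step from −60 mV, before and after compound or vehicle; only CdCl2 (5 mM)-sensitive current analysed, no leak subtraction.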

[2] = target: CaV1.2 L-type calcium channel (Homo sapiens, UniProt Q13936); assay: Automated planar whole-cell patch-clamp recording, CaV1.2; conditions: pH 7.4
Sequence of CaV1.2 L-type calcium channel (Q13936 whole entry): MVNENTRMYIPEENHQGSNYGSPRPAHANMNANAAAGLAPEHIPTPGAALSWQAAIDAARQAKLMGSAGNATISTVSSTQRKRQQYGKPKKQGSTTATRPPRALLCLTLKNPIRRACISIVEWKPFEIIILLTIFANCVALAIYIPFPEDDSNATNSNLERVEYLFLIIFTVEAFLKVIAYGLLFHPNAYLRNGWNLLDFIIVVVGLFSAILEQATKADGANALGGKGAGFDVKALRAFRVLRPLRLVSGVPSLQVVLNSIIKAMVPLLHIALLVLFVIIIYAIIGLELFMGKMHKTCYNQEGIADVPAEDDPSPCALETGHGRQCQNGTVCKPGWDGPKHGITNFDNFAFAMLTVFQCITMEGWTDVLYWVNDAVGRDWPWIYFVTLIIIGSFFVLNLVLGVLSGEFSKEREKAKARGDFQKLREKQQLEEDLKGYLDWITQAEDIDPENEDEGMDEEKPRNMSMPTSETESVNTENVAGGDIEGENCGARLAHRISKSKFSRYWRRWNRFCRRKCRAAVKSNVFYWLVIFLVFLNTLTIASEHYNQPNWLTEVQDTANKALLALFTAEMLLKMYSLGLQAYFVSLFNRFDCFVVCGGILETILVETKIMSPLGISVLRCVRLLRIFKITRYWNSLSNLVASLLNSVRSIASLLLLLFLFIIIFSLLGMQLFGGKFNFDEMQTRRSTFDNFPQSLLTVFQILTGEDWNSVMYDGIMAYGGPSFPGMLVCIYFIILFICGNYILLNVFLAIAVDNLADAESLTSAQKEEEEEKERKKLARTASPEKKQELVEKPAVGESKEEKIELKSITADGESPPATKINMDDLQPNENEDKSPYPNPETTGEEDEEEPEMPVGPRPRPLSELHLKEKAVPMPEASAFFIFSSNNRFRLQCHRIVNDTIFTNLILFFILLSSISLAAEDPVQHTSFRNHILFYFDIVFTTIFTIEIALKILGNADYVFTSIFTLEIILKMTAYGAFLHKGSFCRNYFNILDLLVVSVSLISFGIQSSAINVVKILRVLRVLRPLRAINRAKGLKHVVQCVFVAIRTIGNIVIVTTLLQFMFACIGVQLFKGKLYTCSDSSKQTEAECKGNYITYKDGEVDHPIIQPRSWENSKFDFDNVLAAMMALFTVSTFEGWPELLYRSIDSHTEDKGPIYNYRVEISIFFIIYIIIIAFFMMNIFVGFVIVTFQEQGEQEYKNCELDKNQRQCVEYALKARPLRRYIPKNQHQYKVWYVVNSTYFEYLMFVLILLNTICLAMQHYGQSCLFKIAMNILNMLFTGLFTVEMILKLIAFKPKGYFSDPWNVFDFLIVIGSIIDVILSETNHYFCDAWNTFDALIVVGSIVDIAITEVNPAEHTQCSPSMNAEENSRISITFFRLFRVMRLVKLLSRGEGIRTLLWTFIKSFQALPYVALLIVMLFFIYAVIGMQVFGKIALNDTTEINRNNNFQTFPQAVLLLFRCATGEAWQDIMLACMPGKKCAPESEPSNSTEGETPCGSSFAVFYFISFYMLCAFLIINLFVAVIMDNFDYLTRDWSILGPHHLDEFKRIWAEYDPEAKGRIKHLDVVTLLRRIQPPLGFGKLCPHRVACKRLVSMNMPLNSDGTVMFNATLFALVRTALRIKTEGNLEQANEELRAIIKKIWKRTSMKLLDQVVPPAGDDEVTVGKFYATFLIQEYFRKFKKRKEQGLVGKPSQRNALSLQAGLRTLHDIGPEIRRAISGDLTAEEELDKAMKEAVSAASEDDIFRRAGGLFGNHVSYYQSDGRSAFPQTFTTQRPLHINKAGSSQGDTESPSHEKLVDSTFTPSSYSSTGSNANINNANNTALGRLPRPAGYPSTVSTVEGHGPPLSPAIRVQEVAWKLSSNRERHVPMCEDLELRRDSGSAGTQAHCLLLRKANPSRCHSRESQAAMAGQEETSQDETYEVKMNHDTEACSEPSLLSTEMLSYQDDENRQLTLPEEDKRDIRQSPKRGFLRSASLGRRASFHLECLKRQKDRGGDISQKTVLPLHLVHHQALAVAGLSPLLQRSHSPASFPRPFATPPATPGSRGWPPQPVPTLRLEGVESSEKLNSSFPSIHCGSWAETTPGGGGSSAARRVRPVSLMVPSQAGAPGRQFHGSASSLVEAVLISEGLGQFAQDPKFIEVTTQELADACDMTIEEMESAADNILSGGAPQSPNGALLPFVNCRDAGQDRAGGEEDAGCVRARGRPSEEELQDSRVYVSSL
Sequence of CaV1.2 L-type calcium channel (P54284 whole entry partner): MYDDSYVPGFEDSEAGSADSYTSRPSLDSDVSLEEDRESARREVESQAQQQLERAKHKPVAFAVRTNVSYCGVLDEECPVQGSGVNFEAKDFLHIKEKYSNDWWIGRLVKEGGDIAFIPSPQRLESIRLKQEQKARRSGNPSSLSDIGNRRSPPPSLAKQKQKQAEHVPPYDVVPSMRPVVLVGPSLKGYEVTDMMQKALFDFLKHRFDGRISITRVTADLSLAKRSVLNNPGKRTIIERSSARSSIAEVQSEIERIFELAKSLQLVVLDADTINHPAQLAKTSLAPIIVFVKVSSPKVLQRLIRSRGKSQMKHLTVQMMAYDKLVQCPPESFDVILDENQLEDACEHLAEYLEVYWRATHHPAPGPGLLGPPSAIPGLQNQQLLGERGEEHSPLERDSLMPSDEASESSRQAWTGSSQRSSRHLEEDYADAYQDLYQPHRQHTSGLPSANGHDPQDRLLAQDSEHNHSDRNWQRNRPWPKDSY
Sequence of CaV1.2 L-type calcium channel (P54289 25-946 partner limits assumed): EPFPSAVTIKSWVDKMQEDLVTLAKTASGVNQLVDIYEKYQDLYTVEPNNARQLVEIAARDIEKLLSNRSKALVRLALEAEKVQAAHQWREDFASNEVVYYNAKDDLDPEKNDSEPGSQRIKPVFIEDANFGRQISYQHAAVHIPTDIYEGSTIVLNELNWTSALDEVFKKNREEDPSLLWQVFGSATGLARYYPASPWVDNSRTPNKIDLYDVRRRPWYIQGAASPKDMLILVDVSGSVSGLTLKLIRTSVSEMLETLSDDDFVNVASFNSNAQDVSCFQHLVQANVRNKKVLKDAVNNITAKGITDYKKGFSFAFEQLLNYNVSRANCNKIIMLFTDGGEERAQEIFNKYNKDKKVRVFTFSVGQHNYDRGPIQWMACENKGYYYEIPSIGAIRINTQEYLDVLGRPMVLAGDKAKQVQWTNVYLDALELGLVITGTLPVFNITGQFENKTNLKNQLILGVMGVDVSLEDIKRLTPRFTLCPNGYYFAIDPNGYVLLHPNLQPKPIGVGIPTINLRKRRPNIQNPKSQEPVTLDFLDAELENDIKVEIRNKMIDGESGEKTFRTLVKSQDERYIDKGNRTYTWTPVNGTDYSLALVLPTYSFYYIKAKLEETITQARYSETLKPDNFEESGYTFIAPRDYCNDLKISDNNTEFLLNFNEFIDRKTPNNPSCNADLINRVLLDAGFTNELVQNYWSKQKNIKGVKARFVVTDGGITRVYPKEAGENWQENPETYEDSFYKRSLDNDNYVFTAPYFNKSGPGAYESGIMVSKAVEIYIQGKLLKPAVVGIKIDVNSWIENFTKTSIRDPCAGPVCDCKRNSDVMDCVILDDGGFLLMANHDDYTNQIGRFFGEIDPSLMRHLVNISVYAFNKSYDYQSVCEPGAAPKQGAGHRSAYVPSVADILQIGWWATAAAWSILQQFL
Sequence of CaV1.2 L-type calcium channel (P54289 947-1103 partner limits assumed): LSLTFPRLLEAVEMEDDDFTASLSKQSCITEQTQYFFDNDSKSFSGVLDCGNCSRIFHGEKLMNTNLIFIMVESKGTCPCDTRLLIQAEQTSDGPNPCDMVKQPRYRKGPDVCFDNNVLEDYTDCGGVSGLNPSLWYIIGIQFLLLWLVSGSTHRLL
Summary of the method: as §1

[3] = target: CaV1.2 LTCCs expressed in HEK293 cells (Homo sapiens, UniProt Q13936); assay: as above
Sequence of CaV1.2 LTCCs expressed in HEK293 cells (Q13936 whole entry): as the sequence (Q13936 whole entry) above
Sequence of CaV1.2 LTCCs expressed in HEK293 cells (P54284 whole entry partner): as the sequence (P54284 whole entry partner) above
Sequence of CaV1.2 LTCCs expressed in HEK293 cells (P54289 25-946 partner limits assumed): as the sequence (P54289 25-946 partner limits assumed) above
Sequence of CaV1.2 LTCCs expressed in HEK293 cells (P54289 947-1103 partner limits assumed): as the sequence (P54289 947-1103 partner limits assumed) above
Summary of the method: as §1

Structure (SMILES)	inhibition at 10 µM [1] [%]	inhibition at 10 µM [2] [%]	IC50 [3] [µM]
O=C1C(c2cccc(C(F)(F)F)c2)C(=O)N(CCc2cccc(Cl)c2)C(=O)N1CCCc1ccc(Cl)cc1 (centres unmarked) [14b, 1-(3-Chlorophenethyl)-3-(3-(4-chlorophenyl)propyl)-5-(3-(trifluoromethyl)phenyl)pyrimidine-2,4,6(1H,3H,5H)-trione]	95.6	98.8	–
O=C1C(c2cccc([N+](=O)[O-])c2)C(=O)N(C2CCCC2)C(=O)N1CCCCc1cccc(Cl)c1 (centres unmarked) [14a, 1-(4-(3-Chlorophenyl)butyl)-3-cyclopentyl-5-(3-nitrophenyl)pyrimidine-2,4,6(1H,3H,5H)-trione]	76.9	72.7	3.72
O=C1C(c2cccc(C(F)(F)F)c2)C(=O)N(CCc2cccc(Cl)c2)C(=O)N1CCCc1ccc(C(F)(F)F)cc1 (centres unmarked) [14d, 1-(3-Chlorophenethyl)-5-(3-(trifluoromethyl)phenyl)-3-(3-(4-(trifluoromethyl)phenyl)propyl)pyrimidine-2,4,6(1H,3H,5H)-trione]	93.1	81.2	4.53
O=C1C(c2cccc(C(F)(F)F)c2)C(=O)N(CCc2cccc(Cl)c2)C(=O)N1CCCCc1ccc(C(F)(F)F)cc1 (centres unmarked) [14g, 1-(3-Chlorophenethyl)-5-(3-(trifluoromethyl)phenyl)-3-(4-(4-(trifluoromethyl)phenyl)butyl)pyrimidine-2,4,6(1H,3H,5H)-trione]	82.8	88.2	–
O=C1C(c2cccc(C(F)(F)F)c2)C(=O)N(CCc2cccc(Cl)c2)C(=O)N1CCCc1cccc(Cl)c1 (centres unmarked) [14c, 1-(3-Chlorophenethyl)-3-(3-(3-chlorophenyl)propyl)-5-(3-(trifluoromethyl)phenyl)pyrimidine-2,4,6(1H,3H,5H)-trione]	97.3	99.2	–
O=C1C(c2cccc(C(F)(F)F)c2)C(=O)N(CCc2cccc(Cl)c2)C(=O)N1CCCCc1ccc(Cl)cc1 (centres unmarked) [14e, 1-(3-Chlorophenethyl)-3-(4-(4-chlorophenyl)butyl)-5-(3-(trifluoromethyl)phenyl)pyrimidine-2,4,6(1H,3H,5H)-trione]	93.8	96.1	2.41
O=C1C(c2cccc(C(F)(F)F)c2)C(=O)N(CCc2cccc(Cl)c2)C(=O)N1CCCCc1cccc(Cl)c1 (centres unmarked) [14f, 1-(3-Chlorophenethyl)-3-(4-(3-chlorophenyl)butyl)-5-(3-(trifluoromethyl)phenyl) pyrimidine-2,4,6(1H,3H,5H)-trione]	79.8	100	–

— publication PMC9089348 (ACS Omega, 2022)
